# Columns and labels:
# [1] = Inhibition of LPS-induced mouse B-lymphocyte proliferation (Mean of IC50/ATRA IC50); type: functional
# In short: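 BALB/c splenocytes at 1.2 × 10⁵ cells/well in RPMI-1640 with 50 µM 2-mercaptoethanol, 10% FBS and 5 µg/mL E. coli LPS. Compounds were tested in log dilutions from 1.0 × 10^-6 to 1.0 × 10^-12 M final, in triplicate, for 3 days at 37 °C and 5% CO₂. IC50 was fitted by nonlinear regression and divided by the ATRA IC50. Reported as mean ± SEM of triplicates.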
# [2] = target: T1, Retinoic acid receptor alpha (Homo sapiens) (UniProt P10276); test: Relative transcriptional activation in COS cells expressing Retinoic acid receptor alpha compared to ATRA; type: functional, cell-based
# T1 sequence (whole entry): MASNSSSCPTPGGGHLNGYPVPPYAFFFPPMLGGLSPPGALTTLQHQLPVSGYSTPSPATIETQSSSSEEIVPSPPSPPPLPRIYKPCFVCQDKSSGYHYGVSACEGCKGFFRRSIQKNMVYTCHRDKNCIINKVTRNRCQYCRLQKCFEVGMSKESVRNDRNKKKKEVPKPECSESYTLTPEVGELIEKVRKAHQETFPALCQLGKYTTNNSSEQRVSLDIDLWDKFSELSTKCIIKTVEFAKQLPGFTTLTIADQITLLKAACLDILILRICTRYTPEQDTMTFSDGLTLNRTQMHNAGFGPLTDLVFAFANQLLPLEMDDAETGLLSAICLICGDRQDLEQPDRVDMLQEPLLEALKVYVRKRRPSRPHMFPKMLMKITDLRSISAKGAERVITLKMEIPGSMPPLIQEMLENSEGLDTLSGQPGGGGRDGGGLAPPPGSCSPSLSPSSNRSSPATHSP
# In short: (§1)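 COS-1 cells were lipofected with receptor and reporter vectors. After 4 h the medium was changed to DMEM/10% FBS for a further 20 h, then cells were reseeded at 3 × 10⁴/well. After 6 h, compounds were added in log dilutions from 3.0 × 10^-6 to 1.0 × 10^-10 M, in duplicate, for 48 h. Supernatant PLAP activity was measured. EC30 (concentration giving 30% of maximal response) was normalized to ATRA EC30. Values averaged from at least two experiments.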
# [3] = target: T1, Retinoic acid receptor alpha (Homo sapiens); test: Inhibition of [3H]-ATRA binding to Retinoic acid receptor alpha (RAR-alpha)
# In short: (§2)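 Competitive binding of [³H]ATRA to individual RAR subtypes. Each IC50 was divided by the ATRA IC50 to give a relative IC50. Reported as mean ± SEM, averaged from at least two experiments.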
# [4] = target: T2, Retinoic acid receptor gamma (Homo sapiens) (UniProt P13631); test: Relative transcriptional activation in COS cells expressing Retinoic acid receptor gamma compared to ATRA; type: functional, cell-based; in short: as §1
# T2 sequence (whole entry): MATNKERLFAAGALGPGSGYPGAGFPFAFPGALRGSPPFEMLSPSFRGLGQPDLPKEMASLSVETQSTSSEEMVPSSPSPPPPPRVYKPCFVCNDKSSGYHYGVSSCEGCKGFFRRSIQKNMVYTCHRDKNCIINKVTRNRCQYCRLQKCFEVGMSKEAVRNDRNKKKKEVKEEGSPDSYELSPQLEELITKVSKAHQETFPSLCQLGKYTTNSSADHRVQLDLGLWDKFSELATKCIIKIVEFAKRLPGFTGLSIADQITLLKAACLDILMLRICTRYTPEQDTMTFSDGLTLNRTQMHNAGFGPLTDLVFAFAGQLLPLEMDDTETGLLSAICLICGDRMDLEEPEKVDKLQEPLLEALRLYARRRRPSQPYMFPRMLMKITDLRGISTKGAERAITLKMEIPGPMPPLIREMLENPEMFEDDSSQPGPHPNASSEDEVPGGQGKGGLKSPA
# [5] = target: T3, Retinoic acid receptor beta (Homo sapiens) (UniProt P10826); test: Relative transcriptional activation in COS cells expressing Retinoic acid receptor beta compared to ATRA; type: functional, cell-based; in short: as §1
# T3 sequence (whole entry): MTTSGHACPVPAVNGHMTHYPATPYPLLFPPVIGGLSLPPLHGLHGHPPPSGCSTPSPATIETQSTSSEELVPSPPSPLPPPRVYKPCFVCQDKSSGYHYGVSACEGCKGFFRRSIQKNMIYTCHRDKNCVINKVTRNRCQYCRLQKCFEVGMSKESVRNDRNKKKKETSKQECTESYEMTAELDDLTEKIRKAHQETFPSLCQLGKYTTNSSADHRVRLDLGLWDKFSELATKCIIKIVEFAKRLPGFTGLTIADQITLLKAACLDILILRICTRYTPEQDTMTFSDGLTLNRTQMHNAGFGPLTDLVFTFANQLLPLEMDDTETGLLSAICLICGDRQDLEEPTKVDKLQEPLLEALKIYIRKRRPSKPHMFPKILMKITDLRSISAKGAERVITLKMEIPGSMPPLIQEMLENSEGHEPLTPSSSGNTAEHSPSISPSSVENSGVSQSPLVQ
# [6] = target: T3, Retinoic acid receptor beta (Homo sapiens); test: Inhibition of [3H]ATRA binding to Retinoic acid receptor beta (RAR-beta); in short: as §2
Relative EC30 [2] [nM],Relative IC50 [3] [nM],Relative EC30 [4] [nM],Relative EC30 [5] [nM],Relative IC50 [6] [nM],Compound,Relative IC50 [1]
1.3,6.1,840,130,,Cc1ccc(C)c2sc(-c3ccc(-c4ccc(C(=O)O)cc4)[nH]3)cc12,0.75
2.4,62,2900,1300,,Cc1cc(C)c2sc(-c3ccc(-c4ccc(C(=O)O)cc4)[nH]3)cc2c1,3.6
0.7,1.5,820,110,690,O=C(O)c1ccc(-c2ccc(-c3cc4c(Cl)ccc(Cl)c4o3)[nH]2)cc1,1.3
0.29,1.9,110,8.5,500,O=C(O)c1ccc(-c2ccc(-c3cc4c(C(F)(F)F)ccc(F)c4o3)[nH]2)cc1,0.37
0.37,1.4,240,25,490,Cc1ccc(C)c2oc(-c3ccc(-c4ccc(C(=O)O)cc4)[nH]3)cc12,0.76
3.1,12,2000,160,,Cc1ccc2cc(-c3ccc(-c4ccc(C(=O)O)cc4)[nH]3)oc2c1C,2.4
1,16,890,380,,Cc1cc(C)c2oc(-c3ccc(-c4ccc(C(=O)O)cc4)[nH]3)cc2c1,1.2
0.8,1.6,1000,92,,Cc1cccc2cc(-c3ccc(-c4ccc(C(=O)O)cc4)[nH]3)oc12,0.98
6,15,3700,730,,COc1ccc(C)c2oc(-c3ccc(-c4ccc(C(=O)O)cc4)[nH]3)cc12,4.7
2,9.4,480,200,,Cc1cc(C)c2oc(-c3ccc(-c4ccc(C(=O)O)cc4)[nH]3)cc2c1C,2.2

# From ChEMBL document CHEMBL1133462, “Discovery of novel and potent retinoic acid receptor alpha agonists: syntheses and evaluation of benzofuranyl-pyrrole and benzothiophenyl-pyrrole derivatives” (2000)
